Measurements as given in ChEMBL document CHEMBL1145403, “Structure-based design of flavonoid compounds as a new class of small-molecule inhibitors of the anti-apoptotic Bcl-2 proteins” (J Med Chem, 2007).
pIC50, pKi: −log10 of the molar value. Calls of active or inactive are those of the source. No cut-off for these calls is given here.

How the values were obtained:
[1] = target: Induced myeloid leukemia cell differentiation protein Mcl-1 (Homo sapiens, UniProt Q07820); assay: Displacement of FAM-Bim peptide from human Mcl1 by fluorescence polarization assay
Sequence of Induced myeloid leukemia cell differentiation protein Mcl-1 (Q07820 whole entry): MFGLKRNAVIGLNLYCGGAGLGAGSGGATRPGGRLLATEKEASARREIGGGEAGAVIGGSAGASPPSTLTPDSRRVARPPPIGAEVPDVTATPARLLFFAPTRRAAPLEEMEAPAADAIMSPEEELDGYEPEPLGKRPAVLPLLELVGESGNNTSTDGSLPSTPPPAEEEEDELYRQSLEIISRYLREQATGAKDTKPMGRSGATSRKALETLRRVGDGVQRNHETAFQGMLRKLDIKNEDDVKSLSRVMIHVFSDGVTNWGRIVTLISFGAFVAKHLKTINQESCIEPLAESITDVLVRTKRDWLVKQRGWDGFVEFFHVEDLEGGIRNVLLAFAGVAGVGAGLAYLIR
How it was run: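 Compound added from DMSO, 4 h incubation, polarization at ex 485/em 530 nm. IC50 by nonlinear least-squares fit; Ki from the FP equation.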

[2] = target: Apoptosis regulator Bcl-2 (Homo sapiens, UniProt P10415); assay: Displacement of FAM-Bim peptide from human Bcl2 by fluorescence polarization assay
Sequence of Apoptosis regulator Bcl-2 (P10415 whole entry): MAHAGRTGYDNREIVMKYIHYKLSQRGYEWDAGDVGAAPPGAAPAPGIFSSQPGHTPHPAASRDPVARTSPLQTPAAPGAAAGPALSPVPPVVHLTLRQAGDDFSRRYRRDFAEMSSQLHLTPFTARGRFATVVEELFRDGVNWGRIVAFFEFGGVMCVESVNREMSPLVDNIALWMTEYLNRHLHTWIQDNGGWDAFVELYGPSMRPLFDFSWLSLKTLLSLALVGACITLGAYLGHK

MDA-MB-231 [3] = assay: Growth inhibition of human MDA-MB-231 cells after 4 days by WST-based assay; format: functional, cell-based; details: MDA-MB-231, 96 h
How it was run: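 Cells seeded at 3-4 × 10^3/well together with graded compound concentrations and cultured 4 days. WST-8 added at 10% final, then 2-3 h at 37°C. Absorbance read at 450 nm. IC50 = 50% growth inhibition relative to untreated cells.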

MDA-MB-231 [4] = assay: Induction of apoptosis in human MDA-MB-231 cells after 3 days by Annexin V/propidium iodide staining-based flow cytometry
MDA-MB-231 [5] = assay: Induction of apoptosis in human MDA-MB-231 cells at 0.5 uM after 3 days by Annexin V/propidium iodide staining-based flow cytometry
MDA-MB-231 [6] = assay: Induction of apoptosis in human MDA-MB-231 cells at 1 uM after 3 days by Annexin V/propidium iodide staining

Row | pKi [1] | pKi [2] | pIC50 (MDA-MB-231 [3]) | Activity [1] | Activity [2] | SMILES | Activity (MDA-MB-231 [4]) | Activity (MDA-MB-231 [5]) [%] | Activity (MDA-MB-231 [6]) [%]
1 | 6.40 | 6.47 | 5.28 | – | – | Cc1oc2c(CC(C)C)c(O)c(O)c(O)c2c(=O)c1-c1ccccc1 | – | – | –
2 | – | – | < 4.00 | inactive | inactive | COc1c(OC)c(OC)c2c(=O)c(-c3ccc(-c4c(C)oc5c(CC(C)C)c(OC)c(OC)c(OC)c5c4=O)cc3)c(C)oc2c1CC(C)C | – | – | –
3 | 7.74 | 7.77 | 6.96 | – | – | Cc1oc2c(CC(C)C)c(O)c(O)c(O)c2c(=O)c1-c1ccc(-c2c(C)oc3c(CC(C)C)c(O)c(O)c(O)c3c2=O)cc1 | Dose-dependent effect | 24.5 | 64.4
4 | 5.77 | 6.14 | 4.52 | – | – | Cc1cc(=O)c2c(O)c(O)c(O)c(CC(C)C)c2o1 | – | – | –

Row | SMILES | pKi [1] | pKi [2] | pIC50 (MDA-MB-231 [3]) | Activity [1] | Activity [2] | Activity (MDA-MB-231 [4]) | Activity (MDA-MB-231 [5]) [%] | Activity (MDA-MB-231 [6]) [%]
5 | Cc1cc2c(C(C)C)c(O)c(O)c(C=O)c2c(O)c1-c1c(C)cc2c(C(C)C)c(O)c(O)c(C=O)c2c1O [GOSSYPOL] | 6.55 | – | 5.72 | – | – | – | – | –
